Assays:
[1] = target: T1, TAS2R5 (Homo sapiens, UniProt Q9NYW4); assay type: cell-based
T1 sequence (Q9NYW4 1-299): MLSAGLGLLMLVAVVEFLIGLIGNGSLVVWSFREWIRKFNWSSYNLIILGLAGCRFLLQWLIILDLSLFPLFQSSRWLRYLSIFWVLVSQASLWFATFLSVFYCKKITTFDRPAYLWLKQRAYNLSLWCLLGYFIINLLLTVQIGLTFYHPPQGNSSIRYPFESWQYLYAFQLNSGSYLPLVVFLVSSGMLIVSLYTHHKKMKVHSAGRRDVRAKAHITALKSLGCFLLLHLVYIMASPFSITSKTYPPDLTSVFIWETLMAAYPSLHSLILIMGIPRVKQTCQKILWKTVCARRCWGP

[2] = target: T1, TAS2R5; assay: FLOWER microtoroid optical resonator receptor-ligand affinity measurement; assay type: binding
Method in brief: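 Microtoroid coated with DOPC vesicles (0.5 mg/mL, 1.5 h, 3–4 °C). HEK-293-expressed TAS2R5 was extracted with CellLyticM (1:3) and spun 12,500 rcf, 60 min, 4 °C. The supernatant, diluted 1:6 in DPBS pH 7.4, was incubated with the toroid for 1.5 h. Graded agonist concentrations were perfused with 5-min buffer rinses. Peak wavelength shift per concentration was fit to a Hill binding equation (Bmax, nonspecific, background terms) for KD.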

c1cnc2c(c1)ccc1cccnc12 [T5-1, 1,10-phenanthroline]
EC50 ([1]; EC50, D9 cells, Fluo-4, [Ca2+]i, mean ± SE of 7 to 10 experiments): 23.1 ± 3.99 µM
EC50, fold lower than that of T5-14 ([1]; [Ca2+]i in D9 cells): 3 fold
potency class of the agonist ([1]; cellular assays): moderate-potency
S.T. (log-transformed signal transduction coefficient) ([1]; log(EMax/EC50), EC50 in Molar): 6.5
Kd [2]: 13 ± 3.5 µM

Source: article PMC11621838 (Proceedings of the National Academy of Sciences of the …, 2024)
